From PMC2190483 (The Journal of Experimental Medicine, 1976)

Experiments:
human eosinophils [1] = assay: Cross-deactivation of eosinophils, assessed by response to C5a; assay type: cell-based; conditions: 10-12 M tetrapeptide pretreatment; Fig. 4
How it was run: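 Eosinophils in HBSS-ovalbumin were pretreated 2–40 min at 37°C with graded valyl- or alanyl-tetrapeptide and washed three times. They were then challenged in a Boyden chamber with C5a at the level derived from 2.5 µg equivalent of C5/ml. C5a came from tryptic digestion of human plasma C5, heated 20 min at 61°C and centrifuged. Results are % of buffer-treated control, mean ±1 SD, three experiments.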

human eosinophils [2] = assay: Chemotactic deactivation of eosinophils, assessed by response to Val-Gly-Ser-Glu; assay type: cell-based; conditions: for deactivation (qualitative): 10-r' M tetrapeptide, response to valyl-tetrapeptide, Fig. 3
How it was run: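 Leukocytes from hypereosinophilic donors were dextran-sedimented, washed and resuspended in HBSS with 0.4% ovalbumin and Tris-HCl pH 7.4. Eosinophils were preincubated 2–40 min at 37°C with graded valyl- or alanyl-tetrapeptide, then washed three times. They were then challenged in a Boyden chamber (3-µm filter) with 10^-7 M valyl-tetrapeptide. Residual response is given as % of buffer-treated cells, mean ±1 SD of three experiments.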

human eosinophils [3] = assay: Modulation; assay type: cell-based; conditions: for irreversible inhibition of the eosinophil response to 10-7 M valyl-tetrapeptide: neutrophil comparison; for inhibition of response to 10-7 M valyl-tetrapeptide: pretreatment with 10^-7 M tripeptide followed by washing; for inhibition of the valyl-tetrapeptide effect: 10^-7 M tripeptide added with the stimulus
How it was run: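 Tripeptides or amides were added to the stimulus compartment with 10^-7 M valyl-tetrapeptide or to the cell compartment. Alternatively, eosinophils were preincubated with them 20 min at 37°C and washed three times. Migration in a modified Boyden chamber (3-µm filter, 2½–3 h, 37°C) was counted as net eosinophils/hpf. It is expressed as % of the response of buffer-treated cells.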

neutrophils = assay: Neutrophil chemotaxis to valyl-tetrapeptide and its inhibition by tripeptides; assay type: cell-based, human; conditions: for irreversible inhibition of the neutrophil response: response to 10^-7 M valyl-tetrapeptide; for inhibition of the response of neutrophils: tripeptide added to the stimulus, equimolar to valyl-tetrapeptide; for chemotactic response of neutrophils: valyl-tetrapeptide stimulus, neutrophils purified to 98%
How it was run: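 Neutrophils from normal donors were isolated on Ficoll-Hypaque to 98% purity, washed and resuspended in HBSS-ovalbumin. They were tested in modified Boyden chambers with a 3-µm filter against 10^-7 M valyl-tetrapeptide, with or without NH2- or COOH-terminal tripeptide, for 2½–3 h at 37°C. Migrated cells were counted blind in 10 hpf from duplicate chambers as net neutrophils/hpf.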

human eosinophils [4] = assay: Suppression of the eosinophil chemotactic response to C5a by tripeptides; assay type: cell-based; conditions: for inhibition of response to C5a: pretreatment with 10^-7 M tripeptide followed by washing; for inhibition of the C5a-stimulated response: 10^-7 M tripeptide added with the stimulus
How it was run: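 NH2-terminal tripeptide was added to the stimulus compartment with C5a in two experiments. In three experiments, eosinophils were pretreated with COOH-terminal tripeptide and washed. The C5a stimulus was a tryptic digest of purified human plasma C5, heat-treated 20 min at 61°C.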

human eosinophils [5] = assay: Eosinophil chemotaxis in modified Boyden chambers; assay type: cell-based; conditions: for chemotactic activity (qualitative): eosinophils; for magnitude of the maximum eosinophil response (rank among tetrapeptides): Discussion, Fig. 1
How it was run: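 Blood from donors with 26–89% eosinophilia was citrate/dextran-sedimented 30 min at 37°C and centrifuged 100 g for 10 min. Leukocytes were washed three times into HBSS-0.4% ovalbumin-Tris pH 7.4. Stimuli in the lower compartment were separated from cells by a 3-µm filter, incubated 2½–3 h at 37°C. Fixed, stained filters were read blind at background depth (2–8 cells/hpf), 10 hpf from duplicate chambers, as net cells/hpf.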

human eosinophils [6] = assay type: cell-based
How it was run: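 Eosinophils were pretreated 20 min at 37°C with deactivating valyl-tetrapeptide or COOH-terminal tripeptide, with Val-Gly-Ser present at graded concentrations. They were then washed three times. Residual chemotactic response to 10^-7 M valyl-tetrapeptide was measured in Boyden chambers. It is expressed as mean % of buffer-exposed control response, from two experiments with different donors.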

## Ala-Gly-Ser-Glu
Human eosinophils [1]
  effect on eosinophil responsiveness to C5a: did not decrease
Human eosinophils [2]
  deactivation (qualitative): substantial deactivation

## Gly-Ser-Glu
Human eosinophils [3]; 10^-7 M mixed with an equimolar quantity of valyl-tetrapeptide stimulus
  effect when mixed with stimulus: ineffective
Human eosinophils [3]; experiment 1
  irreversible inhibition of the eosinophil response to 10-7 M valyl-tetrapeptide: 61%
Human eosinophils [3]; experiment 2
  irreversible inhibition of the eosinophil response to 10-7 M valyl-tetrapeptide: 74%
Human eosinophils [3]; experiment 2 of three
  inhibition of response to 10-7 M valyl-tetrapeptide: 62%
Human eosinophils [3]; experiment 3 of three
  inhibition of response to 10-7 M valyl-tetrapeptide: 48%
neutrophils; experiment 1
  irreversible inhibition of the neutrophil response: 33%
neutrophils; experiment 2
  irreversible inhibition of the neutrophil response: 28%
Human eosinophils [4]; experiment 1 of three
  inhibition of response to C5a: 71%
Human eosinophils [4]; experiment 2 of three
  inhibition of response to C5a: 53%
Human eosinophils [4]; experiment 3 of three
  inhibition of response to C5a: 37%
Human eosinophils [5]
  chemotactic activity (qualitative): only marginally chemotactic

## Leu- Ser-Glu [Leu-Ser-Glu]
Human eosinophils [5]; versus maximum obtained with 10^-7 M tetrapeptides, Fig. 2
  maximum activity as fraction of maximum chemotactic activity of tetrapeptides: approximately two-thirds

## Leu-Gly-Ser-Glu
Human eosinophils [5]
  magnitude of the maximum eosinophil response (rank among tetrapeptides): the least

## Phe-Gly-Ser-Glu
Human eosinophils [2]; at 10^-6 M
  deactivating activity (qualitative): comparable to 10-~ M alanyl-tetrapeptide
Human eosinophils [2]; at 10^-7 M
  deactivating activity (qualitative): minimally evident
Human eosinophils [5]
  magnitude of the maximum eosinophil response (rank among tetrapeptides): greatest maximum response

## Val-Gly-Ser
Human eosinophils [3]; experiment 1 of two
  inhibition of the valyl-tetrapeptide effect: 47%
Human eosinophils [3]; experiment 2 of two
  inhibition of the valyl-tetrapeptide effect: 61%
Human eosinophils [3]; on the stimulus side with 10^-7 M valyl-tetrapeptide, equimolar concentrations, Discussion, Fig. 5
  inhibition of the eosinophil response: 50-60%
Human eosinophils [3]; tripeptide added to the 10^-7 M tetrapeptide stimulus at approximately an equimolar concentration, Fig. 5, Results
  inhibition of the eosinophil response: 50%
neutrophils; equimolar concentrations, Discussion
  reduction of the neutrophil response to 10-7 M valyl-tetrapeptide: Approximately 50%
neutrophils; experiment 1
  inhibition of the response of neutrophils: 49%
neutrophils; experiment 2
  inhibition of the response of neutrophils: 54%
Human eosinophils [4]; experiment 1 of two
  inhibition of the C5a-stimulated response: 18%
Human eosinophils [4]; experiment 2 of two
  inhibition of the C5a-stimulated response: 29%
Human eosinophils [5]
  chemotactic activity (qualitative): only marginally chemotactic
Human eosinophils [6]; at an equimolar concentration or at a 10-fold excess
  protection against the COOH-terminal tripeptide: no protection
Human eosinophils [6]; equimolar concentration of tripeptide and deactivating valyl-tetrapeptide
  protection from deactivation by valyl-tetrapeptide: 40-50%
Human eosinophils [6]; tripeptide at 10^-7 M with 10^-8 M valyl-tetrapeptide
  protection from deactivation by valyl-tetrapeptide (qualitative): completely protective

## Val-Gly-Ser-Glu
Human eosinophils [1]
  effect on eosinophil responsiveness to C5a: did not decrease
neutrophils; experiment 1
  chemotactic response of neutrophils: 16.9 neutrophils/hpf
neutrophils; experiment 2
  chemotactic response of neutrophils: 21.4 neutrophils/hpf
Human eosinophils [2]
  deactivation (qualitative): substantial deactivation
Human eosinophils [5]; 10^-7 M stimulus, Table I, donor 2 (37% eosinophilia)
  control chemotactic response: 12.3 net eosinophils per hpf
Human eosinophils [5]; 10^-7 M stimulus, Table II, experiment 2, buffer-exposed cells
  control chemotactic response: 11.7 net eos/hpf
Human eosinophils [5]; valyl-tetrapeptide stimulus, neutrophil comparison, experiment 2
  chemotactic response of eosinophils: 15.3 eosinophils (eos)/hpf

B1: C5a: prepared by tryptic digestion of purified C5 prepared from human plasma (protein, UniProt P01031 678-751, looked up)
C5a anaphylatoxin: TLQKKIEEIAAKYKHSVVKKCCYDGACVNNDETCEQRAARISLGPRCIKAFTECCVVASQLRANISHKDMQLGR
modifications: C5a anaphylatoxin
Human eosinophils [5]; C5a derived from 2.5 µg equivalent of C5/ml, Fig. 4, donor 2 (43% eosinophilia)
  control chemotactic response: 16.5 net eos/hpf
Human eosinophils [5]; C5a derived from 2.5 µg equivalent of C5/ml, Fig. 4, donor 3 (59% eosinophilia)
  control chemotactic response: 18.8 net eos/hpf
